This note sets out measurements from ChEMBL document CHEMBL4422628, “Discovery of first-in-class thiazole-based dual FFA1/PPARδ agonists as potential anti-diabetic agents” (Eur J Med Chem, 2019).

For data set [1], the system named is Mus musculus. The data set can be described thus: Antidiabetic activity in ob/ob mouse assessed as change in blood glucose AUC (0 to 120 mins) at 10 mg/kg, po administered as single dose pretreated for 30 mins followed by glucose-challenge by glucometric analysis relative to control. The format is functional. The procedure, abridged:
(§1)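 Male ob/ob mice (six weeks old on arrival, acclimatized one week) were fasted 12 h and randomized (n = 6/group). Each received a single oral dose in 0.5% carboxymethyl cellulose vehicle, then 3 g/kg oral glucose 30 min later. Blood glucose was measured by glucometer at −30, 0, 15, 30, 60 and 120 min. Glucose AUC0-120min was calculated, mean ± SD.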

Data set [2] is described as follows: Half life in Sprague-Dawley rat at 3 mg/kg, po by LC-MS/MS analysis. The data set is classed as ADME, organism-based. The following applies: in vivo.
A short description of data set [3]: Cmax in Sprague-Dawley rat at 3 mg/kg, po by LC-MS/MS analysis. The format is ADME, organism-based. More on the design: dose 3 mg/kg, route oral. The following applies: in vivo.
Data set [4] can be described thus: Clearance in Sprague-Dawley rat at 3 mg/kg, po by LC-MS/MS analysis. The format is ADME, organism-based. The following applies: in vivo.
Data set [5] has as its target T1, Peroxisome proliferator-activated receptor gamma (Homo sapiens, UniProt P37231).
T1 sequence (P37231 whole entry): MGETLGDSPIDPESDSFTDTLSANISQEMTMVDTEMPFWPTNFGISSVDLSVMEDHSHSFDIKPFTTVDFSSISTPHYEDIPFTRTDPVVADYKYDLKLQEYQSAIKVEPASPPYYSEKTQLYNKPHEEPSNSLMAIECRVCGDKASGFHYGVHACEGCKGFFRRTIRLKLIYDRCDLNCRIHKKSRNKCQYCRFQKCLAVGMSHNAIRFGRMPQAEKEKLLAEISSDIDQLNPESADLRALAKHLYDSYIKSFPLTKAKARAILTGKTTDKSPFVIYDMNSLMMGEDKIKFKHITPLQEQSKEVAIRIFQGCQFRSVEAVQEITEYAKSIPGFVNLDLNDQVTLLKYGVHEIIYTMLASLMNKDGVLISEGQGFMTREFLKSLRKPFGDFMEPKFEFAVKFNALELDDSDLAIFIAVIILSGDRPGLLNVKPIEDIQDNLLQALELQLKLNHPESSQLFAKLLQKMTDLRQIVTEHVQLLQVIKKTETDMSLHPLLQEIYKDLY
In words: Transactivation of GAL4-fused human PPARgamma LBD expressed in HEK293 cells after 18 hrs by luciferase reporter gene assay. The format is cell-based. The procedure, abridged: (§2)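 HepG2 or HEK293 cells were transfected with pBIND-PPARα, -δ or -γ (GAL4 fusion). Compounds at varying concentrations were incubated for 18 h. Cells were then lysed and firefly and renilla luciferase were read by dual-luciferase assay.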
In general terms: A reporter such as luciferase makes a cellular process visible.

Data set [6] deals with T2, Peroxisome proliferator-activated receptor delta (Homo sapiens, UniProt Q03181).
T2 sequence (Q03181 whole entry): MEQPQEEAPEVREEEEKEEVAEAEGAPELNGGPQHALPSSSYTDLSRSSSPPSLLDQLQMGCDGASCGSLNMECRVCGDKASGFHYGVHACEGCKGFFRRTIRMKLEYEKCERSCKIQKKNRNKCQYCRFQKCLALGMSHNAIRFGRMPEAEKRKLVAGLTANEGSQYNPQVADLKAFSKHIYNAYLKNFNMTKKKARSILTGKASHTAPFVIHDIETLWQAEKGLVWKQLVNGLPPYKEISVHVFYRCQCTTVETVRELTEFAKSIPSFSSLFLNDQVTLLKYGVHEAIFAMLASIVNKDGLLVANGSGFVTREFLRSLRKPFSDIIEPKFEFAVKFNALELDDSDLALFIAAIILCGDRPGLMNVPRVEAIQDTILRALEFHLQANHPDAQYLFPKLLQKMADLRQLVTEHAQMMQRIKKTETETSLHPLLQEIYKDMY
The data set can be described thus: Transactivation of GAL4-fused human PPARdelta LBD expressed in HEK293 cells after 18 hrs by luciferase reporter gene assay. The data set is classed as cell-based.

Data set [7] in a line: AUC (0 to 24 hrs) in Sprague-Dawley rat at 3 mg/kg, po by LC-MS/MS analysis. Set-up: dose 3 mg/kg, time < 24 hr, route oral. The following applies: in vivo. The data set is classed as ADME, organism-based.
The test system of data set [8] is Mus musculus. The data set can be described thus: Antidiabetic activity in po dosed ob/ob mouse assessed as reduction in blood glucose AUC (0 to 120 mins) administered as single dose pretreated for 30 mins followed by glucose-challenge by glucometric analysis. The data set is classed as functional, organism-based. The procedure, abridged: as §1
Data set [9] deals with Mus musculus. In words: Antidiabetic activity in ob/ob mouse assessed as reduction in blood glucose AUC (0 to 120 mins) at 100 mg/kg, po administered as single dose pretreated for 30 mins followed by glucose-challenge by glucometric analysis relative to control. The data set is classed as functional. More on the design: scale not given: the % may be the effect or the level left. A digest of the protocol: as §1

Data set [10] concerns Mus musculus. The data set can be described thus: Antidiabetic activity in ob/ob mouse assessed as reduction in blood glucose AUC (0 to 120 mins) at 30 mg/kg, po administered as single dose pretreated for 30 mins followed by glucose-challenge by glucometric analysis relative to control. The data set is classed as functional. More on the design: scale not given: the % may be the effect or the level left. The procedure, abridged: as §1

In data set [11] the target is Free fatty acid receptor 1 (Homo sapiens, UniProt O14842). The data set can be described thus: Agonist activity at human FFA1 receptor expressed in CHO cells by Fluo 4-AM dye based FLIPR assay. The format is cell-based. A digest of the protocol:
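hFFA1-expressing CHO cells were loaded for 1 h at 37 °C with buffer containing 2.5 μg/mL Fluo 4-AM, 0.1% fatty acid-free BSA and 2.5 mmol/L probenecid. Compounds were added and calcium flux was read on FLIPR. Activity = (A–B)/(C–B)×100%, where A is the compound response, B the vehicle response and C the 10 μM γ-linolenic acid response.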

Data set [12] concerns the target T3, Peroxisome proliferator-activated receptor alpha (Homo sapiens, UniProt Q07869).
T3 sequence (Q07869 whole entry): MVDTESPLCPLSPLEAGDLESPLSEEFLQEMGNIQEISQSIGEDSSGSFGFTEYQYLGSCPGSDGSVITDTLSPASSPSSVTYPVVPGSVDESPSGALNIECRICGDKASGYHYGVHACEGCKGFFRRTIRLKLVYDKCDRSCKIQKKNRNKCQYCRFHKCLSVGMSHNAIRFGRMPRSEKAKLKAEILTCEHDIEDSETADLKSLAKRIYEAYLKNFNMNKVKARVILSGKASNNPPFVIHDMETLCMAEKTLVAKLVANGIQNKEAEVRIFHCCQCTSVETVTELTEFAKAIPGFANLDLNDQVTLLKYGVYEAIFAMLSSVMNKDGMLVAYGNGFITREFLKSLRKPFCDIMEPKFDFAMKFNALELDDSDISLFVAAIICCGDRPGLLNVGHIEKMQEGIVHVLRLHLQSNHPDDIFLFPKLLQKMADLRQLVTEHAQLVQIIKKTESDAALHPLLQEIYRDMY
In words: Transactivation of GAL4-fused human PPARalpha LBD expressed in HEK293 cells after 18 hrs by luciferase reporter gene assay. The format is cell-based. A digest of the protocol:
as §2

Data set [13] deals with Mus musculus. In words: Antidiabetic activity in ob/ob mouse assessed as reduction in blood glucose AUC (0 to 120 mins) at 40 mg/kg, po administered as single dose pretreated for 30 mins followed by glucose-challenge by glucometric analysis relative to control. The data set is classed as functional. More on the design: scale not given: the % may be the effect or the level left. The procedure, abridged: as §1

Where only a bound is given, the exact number is not on record here.

Free fatty acid receptor 1, sequence (O14842 whole entry): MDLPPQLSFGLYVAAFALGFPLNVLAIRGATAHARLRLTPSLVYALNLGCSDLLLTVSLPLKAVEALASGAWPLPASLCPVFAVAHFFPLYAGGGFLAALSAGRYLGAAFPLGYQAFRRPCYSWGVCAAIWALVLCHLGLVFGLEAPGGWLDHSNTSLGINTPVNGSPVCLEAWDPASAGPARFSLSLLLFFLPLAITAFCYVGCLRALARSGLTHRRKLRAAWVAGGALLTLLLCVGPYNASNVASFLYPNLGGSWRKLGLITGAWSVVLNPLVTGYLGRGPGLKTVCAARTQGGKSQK

Take `Cc1nc(-c2ccc(C(F)(F)F)cc2)sc1COc1ccc2c(c1)OC[C@H]2CC(=O)O`: the Activity was 1.1% in the data set on Mus musculus [1], “Dose-dependent effect” in the data set with Mus musculus [8], 10.9% in the data set on Mus musculus [9] and 6.1% in the data set with Mus musculus [10]. Besides, the half-life in [2] was 4.31 h. The molecule also returned a Cmax in [3] of 9.45 µg/mL. The CL/F in data set [4] is 0.0167 L/h/kg. For the same molecule, the EC50 was above 10 µM in data set [5], 0.102 µM in data set [6], 0.068 µM in [11] and above 10 µM in data set [12]. Besides, in data set [7], the AUC(0-t) at 24 h amounted to 95.6 µg·h/mL.
For the molecule `Cc1cc(OCCCS(C)(=O)=O)cc(C)c1-c1cccc(COc2ccc3c(c2)OC[C@H]3CC(=O)O)c1`, the Activity in the data set on Mus musculus [13] worked out at 15.7%.

Broadly, the half-life is how long it takes for the measured level to halve. Usually Cmax stands for the highest concentration seen after dosing. The CL/F is clearance divided by bioavailability, as obtained after extravascular dosing. The EC50 is the concentration that produces a half-maximal response. Usually AUC(0-t) stands for the area under the concentration-time curve up to a stated or last time point.
